This note sets out measurements from the array DNA melting data of Ke et al. (doi:10.1101/2024.01.08.574731).

Series [1] can be described thus: folding enthalpy; higher = less favourable; fluorescence melt of hairpins on a sequencing array, two-state fit. As to conditions: sodium 0.088 M. A digest of the protocol:
(§1)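 Library hairpins on a sequenced MiSeq flow cell carried annealed Cy3 and quencher oligos, and their Cy3 fluorescence was imaged in 50 mM Na-HEPES pH 8.0 with 25 mM NaCl, in 2.5 °C steps up to 60 °C. Signals were normalised to Cy3 before quenching and to control constructs. Melting temperature and folding enthalpy were obtained from bootstrapped two-state fits, combined by inverse-variance weighting across four replicates, and the fitted temperatures were then raised by 9.35 °C to match UV melts.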

Series [2] can be described thus: melting temperature; fluorescence melt of hairpins on a sequencing array, two-state fit, raised by 9.35 °C to match UV melts. As to conditions: sodium 0.088 M. A digest of the protocol: as §1

Consider GTTCTAGGAAACTAGGAC ((.((((....)))).)), for which the folding enthalpy in series [1] was -28.5 kcal/mol. For the same sequence, the Tm in series [2] came out at 39.7 °C.
In the case of GTTCTCCGAAAGGAAAAC (((.(((....))).))), in series [1], the folding enthalpy is -25.2 kcal/mol. Further, the Tm in series [2] stood at 35.5 °C.
In the same order, the values of GTTCTCGAAAGAGGAAC ((((((....))).))) are -20.8 kcal/mol and 38.3 °C.
For the sequence GTTCTCGAAAGAGTCAAC ((((((....)))..))), in series [1], the folding enthalpy was -10.2 kcal/mol. The Tm in series [2] came out at 23.2 °C.
Turning to GTTCTCGCGAAAGCGAAC (((..(((....)))))), in series [1], the folding enthalpy was -7.5 kcal/mol. For the same sequence, the Tm in series [2] came out at 27.8 °C.
In the same order, the values of GTTCTCGGAAACGAGAAC (((((((....))))))) are -34.5 kcal/mol and 65.7 °C.
In the same order, the values of GTTCTGCCGAAAGGCAAC (((..(((....)))))) are -7.25 kcal/mol and 25.1 °C.
In the same order, the values of GTTCTGGGAAACCAAAAC (((.(((....))).))) are -12.4 kcal/mol and 26.5 °C.
In the case of GTTCTGGGAAACCAGAAC (((((((....))))))), in series [1], the folding enthalpy is -42.9 kcal/mol. For the same sequence, the Tm in series [2] was determined as 60.5 °C.
In the same order, the values of GTTCTGGGAAACCAGGAC ((.((((....)))).)) are -31.8 kcal/mol and 49.1 °C.
In the same order, the values of GTTCTGGGAAACTAGAAC (((((.(....).))))) are -29.6 kcal/mol and 42.9 °C.
In the same order, the values of GTTCTTACGAAAGTAAAC (((..(((....)))))) are -6.21 kcal/mol and 21.9 °C.
GTTCTTGGAAACAAGGAC ((.((((....)))).)): the folding enthalpy in series [1] is -23.9 kcal/mol. Moreover, in series [2], the Tm came out at 44.6 °C.
In the same order, the values of GTTGAACGAAAGTTAAC (((.(((....)))))) are -12.3 kcal/mol and 30 °C.
On to GTTGAACGAAAGTTTAAC (((.(((....))).))), for which, in series [1], the folding enthalpy is -31.7 kcal/mol. For the same sequence, the Tm in series [2] came out at 45.3 °C.
In the same order, the values of GTTGAAGGAAACTTTAAC (((.(((....))).))) are -17.7 kcal/mol and 32.1 °C.
For GTTGACCGAAAGGTAAC (((.(((....)))))), the folding enthalpy in series [1] is -16.4 kcal/mol. The Tm in series [2] was 38.1 °C.
In the same order, the values of GTTGACGAAAGTCACAAC ((((((....)))..))) are -9.62 kcal/mol and 36.2 °C.
For GTTGACGAAAGTCTGAAC ((((((....)))..))), the folding enthalpy in series [1] was -11.5 kcal/mol. The Tm in series [2] is 25.1 °C.
In the same order, the values of GTTGACGGAAACATCAAC (((((.(....).))))) are -31.8 kcal/mol and 37.2 °C.
Turning to GTTGACGGAAACGTCAGC (.(((((....))))).), in series [1], the folding enthalpy was -22 kcal/mol. The Tm in series [2] worked out at 52.5 °C.
In the same order, the values of GTTGAGGGAAACCCCAAC ((((.((....)).)))) are -26.1 kcal/mol and 43.3 °C.
On to GTTGAGTCGAAAGACAAC (((..(((....)))))), for which the folding enthalpy in series [1] was -14.6 kcal/mol. Moreover, in series [2], the Tm worked out at 31 °C.
For GTTGATCCGAAAGGAAAC (((..(((....)))))), the folding enthalpy in series [1] was -20.8 kcal/mol. Further, the Tm in series [2] turned out to be 27.6 °C.
GTTGATCGAAAGATAAC (((.(((....)))))): the folding enthalpy in series [1] is -13.3 kcal/mol. The Tm in series [2] came to 28.9 °C.
As to GTTGATCGAAAGATTAAC (((.(((....))).))), in series [1], the folding enthalpy was -30.6 kcal/mol. The Tm in series [2] was 44.8 °C.
GTTGATGCGAAAGCAAAC (((..(((....)))))): the folding enthalpy in series [1] was -13.8 kcal/mol. Moreover, the Tm in series [2] was 37.1 °C.
Turning to GTTGATGGAAACATCAAC (((((((....))))))), the folding enthalpy in series [1] was -46.2 kcal/mol. Moreover, the Tm in series [2] came to 57.7 °C.
In the same order, the values of GTTGATGGAAACATCAGC (.(((((....))))).) are -25 kcal/mol and 46.5 °C.
Consider GTTGATGGAAACATTAAC (((.(((....))).))), for which the folding enthalpy in series [1] was -34.1 kcal/mol. Besides, the Tm in series [2] turned out to be 37.5 °C.
In the same order, the values of GTTGCACGAAAGTGAAC (((.(((....)))))) are -14.1 kcal/mol and 39.2 °C.
In the same order, the values of GTTGCAGGAAACTGCGAC ((.((((....)))).)) are -28 kcal/mol and 53.9 °C.
GTTGCCACGAAAGTGAAC (((..(((....)))))): in series [1], the folding enthalpy is -11.8 kcal/mol. In addition, the Tm in series [2] was 30.6 °C.
In the same order, the values of GTTGCCGAAAGGCCAAAC ((((((....)))..))) are -10.3 kcal/mol and 26.9 °C.
On to GTTGCCGAAAGGCGAAAC ((((((....)))..))), for which the folding enthalpy in series [1] is -9.33 kcal/mol. Also, in series [2], the Tm worked out at 33.2 °C.
In the case of GTTGCCGAAAGGCGCAAC ((((((....)))..))), the folding enthalpy in series [1] was -8.82 kcal/mol. The Tm in series [2] came to 31.9 °C.
In the same order, the values of GTTGCCTCGAAAGAGAAC (((..(((....)))))) are -12.1 kcal/mol and 25.4 °C.
In the same order, the values of GTTGCGACGAAAGTCAAC (((..(((....)))))) are -16.8 kcal/mol and 33.5 °C.
With GTTGCGCGAAAGCGAAC (((.(((....)))))), in series [1], the folding enthalpy is -13.4 kcal/mol. Further, the Tm in series [2] amounted to 45.5 °C.
In the same order, the values of GTTGCGCGAAAGCGGAAC (((.(((....))).))) are -30.9 kcal/mol and 67.6 °C.
In the same order, the values of GTTGCGGGAAACCGTGAC ((..(((....)))..)) are -20.2 kcal/mol and 45.2 °C.
As for GTTGCGGGAAACTGCAGC (.(((.(....).))).), the folding enthalpy in series [1] is -15.8 kcal/mol. For the same sequence, in series [2], the Tm is 45 °C.
In the same order, the values of GTTGCTGAAAAGCAAC ((((((....)))))) are -32.8 kcal/mol and 66 °C.
In the same order, the values of GTTGCTGCGAAAGCAAAC (((..(((....)))))) are -14.3 kcal/mol and 37.8 °C.
As for GTTGCTGGAAACAGCAGC (.(((((....))))).), the folding enthalpy in series [1] is -26.3 kcal/mol. For the same sequence, the Tm in series [2] stood at 54.5 °C.
In the same order, the values of GTTGCTGGAAACAGTAAC (((.(((....))).))) are -29 kcal/mol and 47 °C.
In the same order, the values of GTTGCTGGAAACGGCAAC (((((.(....).))))) are -43.6 kcal/mol and 55.2 °C.
In the same order, the values of GTTGGACGAAAGTCAAAC (((.(((....))).))) are -26.9 kcal/mol and 50.9 °C.
On to GTTGGACGAAAGTCTAAC (((.(((....))).))), for which the folding enthalpy in series [1] is -26.3 kcal/mol. For the same sequence, in series [2], the Tm was 51.4 °C.
On to GTTGGAGAAATCCAAC ((((((....)))))), for which, in series [1], the folding enthalpy is -32 kcal/mol. For the same sequence, the Tm in series [2] worked out at 52 °C.
In the same order, the values of GTTGGCCGAAAGGCGAAC (((.(((....))).))) are -26.6 kcal/mol and 57.4 °C.
On to GTTGGCGAAAGCCGGAAC ((((((....)))..))), for which the folding enthalpy in series [1] is -7.97 kcal/mol. For the same sequence, the Tm in series [2] turned out to be 27.8 °C.
In the same order, the values of GTTGGCGGAAACGCTAGC (.(.(((....))).).) are -13.2 kcal/mol and 34.5 °C.
As to GTTGGGGGAAACCCCGAC ((.((((....)))).)), in series [1], the folding enthalpy is -24.2 kcal/mol. For the same sequence, the Tm in series [2] is 56.6 °C.
Consider GTTGGGGGAAACCCTAGC (.(.(((....))).).), for which, in series [1], the folding enthalpy is -9.75 kcal/mol. In addition, the Tm in series [2] was 24.6 °C.
In the same order, the values of GTTGGGGGAAACCTCAAC ((((.((....)).)))) are -32 kcal/mol and 47.8 °C.
For the sequence GTTGGGGGAAACCTCAGC (.((.((....)).)).), the folding enthalpy in series [1] is -17.4 kcal/mol. For the same sequence, the Tm in series [2] came out at 31 °C.
In the same order, the values of GTTGGTGGAAACACTGAC ((..(((....)))..)) are -15.9 kcal/mol and 34.8 °C.
With GTTGGTGGAAACGTCAAC ((((..(....)..)))), in series [1], the folding enthalpy is -16.1 kcal/mol. In addition, in series [2], the Tm stood at 33.5 °C.
Regarding GTTGTACCGAAAGGTAAC (((..(((....)))))), the folding enthalpy in series [1] is -23.7 kcal/mol. Further, the Tm in series [2] came out at 47.4 °C.
GTTGTACGAAAGTAAAC (((.(((....)))))): the folding enthalpy in series [1] is -21.9 kcal/mol. In addition, in series [2], the Tm was determined as 39.7 °C.
In the same order, the values of GTTGTACGAAAGTAGAAC (((.(((....))).))) are -30.1 kcal/mol and 44 °C.
With GTTGTATCGAAAGATAAC (((..(((....)))))), the folding enthalpy in series [1] is -27.3 kcal/mol. Moreover, the Tm in series [2] was 37.1 °C.
With GTTGTCGAAAGACAAAAC ((((((....)))..))), in series [1], the folding enthalpy is -13.6 kcal/mol. In series [2], the Tm is 36.9 °C.
Consider GTTGTCGAAAGACAAC ((((((....)))))), for which, in series [1], the folding enthalpy is -27.7 kcal/mol. For the same sequence, the Tm in series [2] was 67.5 °C.
Take GTTGTCGAAAGACATAAC ((((((....)))..))): in series [1], the folding enthalpy was -13.3 kcal/mol. Moreover, the Tm in series [2] came out at 32.6 °C.
As to GTTGTCGAAAGACTGAAC ((((((....)))..))), in series [1], the folding enthalpy is -11.3 kcal/mol. Besides, the Tm in series [2] was found to be 30.7 °C.
In the same order, the values of GTTGTCGGAAACAACAAC (((((.(....).))))) are -23.4 kcal/mol and 40.2 °C.
In the same order, the values of GTTGTCTCGAAAGAGAAC (((..(((....)))))) are -22.2 kcal/mol and 46.1 °C.
In the same order, the values of GTTGTGACGAAAGTCAAC (((..(((....)))))) are -21.6 kcal/mol and 49.7 °C.
For the sequence GTTGTGTCGAAAGACAAC (((..(((....)))))), in series [1], the folding enthalpy is -24.9 kcal/mol. Also, the Tm in series [2] was 51.1 °C.
With GTTGTTGGAAACAATAGC (.(.(((....))).).), in series [1], the folding enthalpy is -11.9 kcal/mol. The Tm in series [2] came out at 31.2 °C.
In the same order, the values of GTTGTTGGAAACAATGAC ((..(((....)))..)) are -13.9 kcal/mol and 38.5 °C.
